From PubChem BioAssay AID623890 (Vanderbilt Specialized Chemistry Center, 2012) come the findings set out here.

The structures appear in SMILES notation.

This assay has as its target Metabotropic glutamate receptor 5 (Rattus norvegicus) (UniProt P31424). Nature of the assay: off-target activity at rat mGlu5, profiling panel, selectivity assay for mGlu4 lead optimization, cell-based, calcium flux, Fluo-4 (AID 623890). To be noted: rat mGlu5 cells, Fluo-4 calcium flux, glutamate CRC shift, at 10 µM. The method in brief:
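System: rat mGlu5-expressing cells. Medium: HEPES- and probenecid-buffered HBSS, pH 7.3. Signal: Fluo-4 calcium fluorescence, excitation 470 nm, emission 540 nm. Incubation: ~2.5 min compound pre-incubation, ~3 min post-agonist read. Read-out: peak post-agonist fluorescence rise, normalized to baseline and pre-agonist point, four-parameter logistic fit. Doses: single compound dose, 10 µM final.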

Metabotropic glutamate receptor 5 (Rattus norvegicus), sequence (P31424 whole entry, looked up): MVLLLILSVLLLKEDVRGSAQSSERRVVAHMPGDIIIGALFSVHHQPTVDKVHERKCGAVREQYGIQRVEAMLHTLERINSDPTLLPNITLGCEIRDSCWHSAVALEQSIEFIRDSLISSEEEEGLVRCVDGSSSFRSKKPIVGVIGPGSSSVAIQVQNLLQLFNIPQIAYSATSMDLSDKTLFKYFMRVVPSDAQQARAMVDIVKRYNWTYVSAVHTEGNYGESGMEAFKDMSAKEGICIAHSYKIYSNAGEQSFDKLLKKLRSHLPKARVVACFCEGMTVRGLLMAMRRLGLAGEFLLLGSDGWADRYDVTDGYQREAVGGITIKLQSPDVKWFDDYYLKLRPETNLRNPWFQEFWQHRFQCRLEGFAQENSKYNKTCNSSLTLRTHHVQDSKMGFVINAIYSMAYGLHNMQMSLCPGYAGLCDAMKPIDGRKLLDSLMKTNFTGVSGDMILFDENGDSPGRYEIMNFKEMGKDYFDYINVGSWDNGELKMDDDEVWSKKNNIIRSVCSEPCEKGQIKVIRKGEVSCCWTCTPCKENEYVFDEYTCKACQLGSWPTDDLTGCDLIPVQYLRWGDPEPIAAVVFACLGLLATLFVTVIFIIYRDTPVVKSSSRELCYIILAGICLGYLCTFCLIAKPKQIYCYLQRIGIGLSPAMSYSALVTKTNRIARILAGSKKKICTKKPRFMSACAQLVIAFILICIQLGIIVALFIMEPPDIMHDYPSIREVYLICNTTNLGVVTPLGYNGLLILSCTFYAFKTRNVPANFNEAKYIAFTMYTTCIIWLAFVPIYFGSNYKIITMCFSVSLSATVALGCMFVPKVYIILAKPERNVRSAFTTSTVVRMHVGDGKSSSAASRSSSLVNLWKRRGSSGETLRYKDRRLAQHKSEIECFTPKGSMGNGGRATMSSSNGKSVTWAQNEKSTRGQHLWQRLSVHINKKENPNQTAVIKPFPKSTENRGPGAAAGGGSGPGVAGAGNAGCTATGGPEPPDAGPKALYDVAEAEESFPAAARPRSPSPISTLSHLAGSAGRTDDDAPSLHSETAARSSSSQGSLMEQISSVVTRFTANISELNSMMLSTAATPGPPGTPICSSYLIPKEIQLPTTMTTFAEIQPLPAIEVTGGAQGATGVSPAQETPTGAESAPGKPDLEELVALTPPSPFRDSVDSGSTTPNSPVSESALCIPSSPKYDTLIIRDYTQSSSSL

Consider `O=C(Nc1cccc(Cl)c1)c1ccccn1`, for which the fold shift of glutamate EC50 was 0.304. Besides, the max response (measured here: glutamate max response with compound) turned out to be 74%.
